A short description of series [1]: Therapeutic index, ratio of HC50 for sheep erythrocytes to MIC50 for polymyxin E-resistant Acinetobacter baumannii ATCC 19606.
The next series deals with Listeria monocytogenes. The experiment in a line: Antibacterial activity against Listeria monocytogenes CECT 4032 after 24 hrs by turbidimetry. It counts as functional. To be noted: CECT 4032, 24 h. The gist of the method: (§1)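 Frozen stocks thawed and grown two days in cation-adjusted Mueller-Hinton II broth at 37 °C. Exponential-phase cells washed twice in PBS pH 7.0 and resuspended in the same broth at 5 × 10^5 CFU/mL. Incubated 24 h at 37 °C with peptide, growth read by turbidity at 600 nm. Two experiments, triplicate samples. MIC50 taken as lowest concentration giving 50% growth inhibition versus untreated control.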

The next series concerns Staphylococcus aureus. Nature of the series: Antibacterial activity against Staphylococcus aureus CECT 240 after 24 hrs by turbidimetry. The conditions noted are these: CECT 240, 24 h. The series is classed as functional. The gist of the method:
as §1

Converted amounts (≈) assume the structure as drawn. Where a SMILES comes first, the peptide text is derived from it.

On to `CC(C)C[C@@H]1NC(=O)[C@H](CCCN)NC(=O)[C@H](C(C)C)NC(=O)[C@H](C2c3ccccc3-c3ccccc32)NC(=O)[C@H]2CCCN2C(=O)[C@H](CC(C)C)NC(=O)[C@H](CCCN)NC(=O)[C@H](C(C)C)NC(=O)[C@H](C2c3ccccc3-c3ccccc32)NC(=O)[C@H]2CCCN2C1=O` (HELM PEPTIDE1{L.[dP].[O=C([C@@H](N[*:1])C1c2ccccc2-c2ccccc21)[*:2]].V.[Orn].L.[dP].[O=C([C@@H](N[*:1])C1c2ccccc2-c2ccccc21)[*:2]].V.[Orn]}$PEPTIDE1,PEPTIDE1,1:R1-10:R2$$$V2.0), for which, in series [1], the selectivity ratio came out at 0.1. The compound also registered an MIC50 in the series on Listeria monocytogenes of 2.2 µM (≈ 2.84 µg/mL).

As to `CC(C)C[C@@H]1NC(=O)[C@H](CCCN)NC(=O)[C@H](C(C)C)NC(=O)[C@@H]2Cc3ccccc3CN2C(=O)[C@H]2CCCN2C(=O)[C@H](CC(C)C)NC(=O)[C@H](CCCN)NC(=O)[C@H](C(C)C)NC(=O)[C@@H]2Cc3ccccc3CN2C(=O)[C@H]2CCCN2C1=O` (HELM PEPTIDE1{L.[dP].[Tic].V.[Orn].L.[dP].[Tic].V.[Orn]}$PEPTIDE1,PEPTIDE1,1:R1-10:R2$$$V2.0), the MIC50 against Staphylococcus aureus was determined as 2.4 µM (≈ 2.8 µg/mL).

As usually defined, the MIC50 is the lowest concentration that inhibits either 50% of growth or 50% of the strains tested, depending on the study. A higher MIC50 goes with weaker potency.
